Bioassay records as filed in PubChem.
In the library only some 2.7% were active in any assay of this set; here they are far more common.
CaV13 FRET inh: Disruptors of the CACNA1D IQ motif to Ca2+-dependent inactivation inhibitor domain association, primary screening, Förster resonance energy transfer in intact living …; HEK cells, CFP/YFP FRET ICDI-IQ, plate reader, 10 min; percent FRET-ratio fall versus neutral wells; inhibition, % at 12.3 µM; 340,000 compounds, 0.098% hits; AID 743397;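 active means mean replicate inhibition of at least 30% and at least 1% of replicates passing that level; inconclusive means only one of the two criteria is met; inactive means neither criterion is met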
DENV2 CPE: DENV2-induced cell death inhibition | DENV2-infected cells, cytopathic effect rescue, plate reader | CPE inhibition, % at 9.99 µM | 350,000 compounds, 1.7% hits; in the data active means CPE inhibition above about 20%, passing the limit was not always enough; inconclusive means no clear call, values can overlap the other calls; tested in BHK-21 cells
MLL AF4-AF9 inh: blocks AF4 peptide binding to human AF9; 350,000 compounds, 0.47% hits; P42568; AlphaScreen, biotin-AF4 peptide binding to FLAG-AF9; inhibition, % at 10 µM;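 active means every replicate reaching a set inhibition limit, whatever the replicate mean, cut at about 25% in these data; inconclusive means mean inhibition reaches that limit but some replicates miss it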
S100A4 inh HTS: blocks human S100A4 binding to myosin IIA peptide | P26447 | S100A4/TAMRA-MyoIIA peptide fluorescence polarization | inhibition, % at 10.7 µM | 360,000 compounds, 0.14% hits | AID 652163;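 active means mean inhibition of at least 70% across replicates, with every replicate also reaching that level; inconclusive means mean inhibition reaches 70% but some replicates fall short; inactive means mean inhibition below 70%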
Target sequence (P26447 whole entry, looked up): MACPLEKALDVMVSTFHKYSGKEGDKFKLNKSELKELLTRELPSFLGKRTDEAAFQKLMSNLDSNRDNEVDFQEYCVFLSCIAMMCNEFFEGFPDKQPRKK
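Material: S100A4 monomer protein / Buffer or medium: 50 mM HEPES pH 7.2, 10 mM CaCl2, 100 mM KCl / Times: 5 min incubation before reading / Benchmarks: neutral control DMSO, positive control TFP / Reagent: labelled myosin peptide probe, 5 nM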
SIRT5 inh: blocks human SIRT5 desuccinylation of peptide; 330,000 compounds, 1.1% hits; inhibition, % at 15 µM; Q9NXA8; Purified SirT5, succinyl-peptide AMC, trypsin-coupled fluorescence; in the data active means inhibition above about 15%; inconclusive means no clear call, values can overlap the other calls
Target sequence (Q9NXA8 whole entry, looked up): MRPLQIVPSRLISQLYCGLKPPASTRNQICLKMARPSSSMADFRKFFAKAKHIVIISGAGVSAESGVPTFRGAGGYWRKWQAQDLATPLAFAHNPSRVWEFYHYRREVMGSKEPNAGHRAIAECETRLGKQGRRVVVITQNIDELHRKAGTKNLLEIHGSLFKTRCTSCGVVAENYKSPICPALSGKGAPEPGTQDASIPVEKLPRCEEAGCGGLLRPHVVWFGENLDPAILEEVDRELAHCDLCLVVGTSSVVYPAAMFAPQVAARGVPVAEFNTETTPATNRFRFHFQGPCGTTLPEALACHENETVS
Large screens that a line does not name were inactive; ! = a repeat was not active.

COc1ccc2c3c([nH]c2c1)[C@H](CO)N(C(=O)c1ccccn1)CC31CCN(C(=O)C2CCCC2)CC1	none (no result: CaV13 FRET inh)
COc1ccc(NC(=O)Nc2cccc3c2O[C@@H](CN(C)C(=O)NC(C)C)[C@@H](C)CN([C@@H](C)CO)C3=O)cc1	DENV2 CPE 38.5 (no result: CaV13 FRET inh)
O=S1(=O)N[C@@H](Cc2ccccc2)COc2cc(NC3CC3)ccc21	none
C[C@H]1CN([C@@H](C)CO)C(=O)c2cccc(NC(=O)Nc3ccc4c(c3)OCO4)c2O[C@H]1CN(C)Cc1ccc2c(c1)OCO2	DENV2 CPE 27 (no result: CaV13 FRET inh)
CCCCN(C(=O)c1cc(-c2ccco2)nc2ccccc12)c1c(N)n(CCCC)c(=O)[nH]c1=O	DENV2 CPE 109
C[C@H](NC(=O)[C@H]1[C@H](CO)[C@H]2Cn3c(cccc3=O)[C@H]2N1CC1CCCC1)c1ccccc1	none (no result: CaV13 FRET inh)
Nc1nnc(CC(=O)N/N=C/c2ccc(-c3ccc(F)cc3)o2)s1	none
O=C(C[C@@H]1C[C@H]2c3cc(NS(=O)(=O)c4ccc(F)cc4)ccc3O[C@H]2[C@H](CO)O1)NCCN1CCCCC1	none (no result: CaV13 FRET inh)
Cc1ccc2nc(/C(C#N)=C/c3ccc(O)c(O)c3)[nH]c2c1	SIRT5 inh 19.8
C[C@@H]1CN([C@@H](C)CO)C(=O)Cc2cc(N(C)C)ccc2O[C@@H]1CN(C)Cc1ccc(-c2ccccc2)cc1	MLL AF4-AF9 inh 42.2 (no result: CaV13 FRET inh)
CC(=O)N1[C@@H](CO)[C@@H](c2ccccc2)C12CN(C(=O)Cc1ccccc1)C2	none (no result: CaV13 FRET inh)
CN(C)CCNc1ccc2ncn3c4ccc(O)cc4c(=O)c1c23	MLL AF4-AF9 inh 34
CCS(=O)(=O)N1CC2(C1)[C@H](c1ccccc1)[C@@H](CO)N2C(=O)C1CC1	DENV2 CPE 23 (no result: CaV13 FRET inh)
CCS(=O)(=O)N1CC2(C1)CN(S(=O)(=O)c1cn(C)cn1)[C@@H](CO)c1[nH]c3cc(OC)ccc3c12	SIRT5 inh 30 (no result: CaV13 FRET inh)
CN(C)c1ccc(NC(=O)Cn2cc3c(n2)CCCC3)cc1	MLL AF4-AF9 inh 30.7 (no result: SIRT5 inh)
CCCNC(=O)C[C@@H]1C[C@H]2c3cc(NS(=O)(=O)c4ccc(OC)cc4)ccc3O[C@H]2[C@@H](CO)O1	none (no result: CaV13 FRET inh, MLL AF4-AF9 inh, S100A4 inh HTS, SIRT5 inh)
C/C=C/c1ccc(C2[C@@H]3CN(C(=O)Nc4ccc5c(c4)OCO5)C[C@H]2N3)cc1 (some centres not stated)	DENV2 CPE 27.2! (no result: CaV13 FRET inh, MLL AF4-AF9 inh, S100A4 inh HTS, SIRT5 inh)
C[C@@H]1CCCCO[C@@H](CN(C)S(=O)(=O)c2cn(C)cn2)[C@@H](C)CN([C@H](C)CO)C(=O)c2cc(NS(=O)(=O)c3cccs3)ccc2O1	DENV2 CPE 30.3 (no result: CaV13 FRET inh)
Cc1ccc(S(=O)(=O)N2C[C@H]3n4c(=O)ccc(=O)n4C[C@H](OC(=O)NCc4ccco4)[C@@]3(O)C2)cc1	SIRT5 inh 33
C[C@@H]1CCCCO[C@@H](CN(C)Cc2ccc(C(F)(F)F)cc2)[C@@H](C)CN([C@H](C)CO)C(=O)c2cc(N(C)C)ccc2O1	none (no result: CaV13 FRET inh)
Nc1ccc2c(c1)C(=O)c1cc(N)c(Cl)cc1-2	none (no result: SIRT5 inh)
COc1cccc(C(=O)Nc2ccc3c(c2)C(=O)N(C)C[C@H](OC)[C@@H](C)CN(CCc2ccccc2)[C@H](C)CO3)c1	SIRT5 inh 20 (no result: CaV13 FRET inh)
C[C@@H]1CCCCO[C@H](CN(C)C(=O)Cc2ccccc2)[C@@H](C)CN([C@H](C)CO)C(=O)c2cc(NC(=O)Cc3ccccc3)ccc2O1	none (no result: CaV13 FRET inh)
COc1ccc2c3c([nH]c2c1)[C@H](CO)N(C(C)=O)CC31CCN(C(=O)c2cccc(F)c2)CC1	none (no result: CaV13 FRET inh)
CCC(=O)N(C)C[C@@H]1Oc2ncc(C3=CCCC3)cc2C(=O)N([C@@H](C)CO)C[C@@H]1C	none (no result: CaV13 FRET inh)
CC(C)Oc1ccc(C(=O)NCCCNC(=O)c2ccccn2)cc1	SIRT5 inh 17
C[C@H]1CN([C@@H](C)CO)S(=O)(=O)c2ccc(C3=CCCCC3)cc2O[C@@H]1CN(C)C(=O)Cc1ccccc1	SIRT5 inh 15 (no result: CaV13 FRET inh)
CC(=O)OC(C)=O	S100A4 inh HTS 79 (no result: CaV13 FRET inh, MLL AF4-AF9 inh, SIRT5 inh)
CC(=O)NC(CC(=O)N1CCN(C(C)=O)CC1)c1ccccc1 (configuration not stated)	SIRT5 inh 24.6
COc1ccc(N2CCN(C(=O)c3cc4cc(Cl)ccc4[nH]3)CC2)cc1	SIRT5 inh 17.5
O=C(NC(c1ccc(-c2ccccc2)cc1)c1cnccn1)C1CCN(Cc2ccc(Cl)c(Cl)c2)CC1 (configuration not stated)	none
CO[C@@H]1CC[C@H]2CCN(C)C(=O)CCCN(C)C(=O)c3cccc(C#N)c3OC[C@H]1O2	none (no result: CaV13 FRET inh)
C[C@H](CO)N1C[C@H](C)[C@@H](CN(C)C(=O)CCC(F)(F)F)OCCCC[C@H](C)Oc2ccc(NS(=O)(=O)c3ccc(Cl)cc3)cc2C1=O	none (no result: CaV13 FRET inh)
COc1ccc(NC(=O)N(C)C[C@@H]2Oc3c(NC(=O)NC(C)C)cccc3C(=O)N([C@H](C)CO)C[C@@H]2C)cc1	none (no result: CaV13 FRET inh)
O=C(N[C@@H]1CC[C@@H](CCNS(=O)(=O)c2ccc(Cl)cc2)O[C@@H]1CO)c1ccccn1	DENV2 CPE inconclusive (no result: CaV13 FRET inh)
CCCCn1c(N)c(N(CCOC)C(=O)c2c(CC)noc2C)c(=O)[nH]c1=O	SIRT5 inh 20
C[C@H](CO)N1C[C@H](C)[C@@H](CN(C)S(=O)(=O)c2ccccc2)Oc2c(NS(C)(=O)=O)cccc2C1=O	none (no result: CaV13 FRET inh)
S=C1N(c2ccccc2)C(c2ccc(Cl)cc2)N2CCCN12 (configuration not stated)	none (no result: DENV2 CPE, MLL AF4-AF9 inh, S100A4 inh HTS, SIRT5 inh)
CN(C)C(=O)c1ccc(-c2ccc3c(c2)[C@@H]2[C@@H](CCN2C(=O)c2cnccn2)[C@@H](CO)N3)cc1	DENV2 CPE inconclusive (no result: CaV13 FRET inh)
CC(=O)c1ccc(C(=O)N2CCCC(CNC(=O)c3ccccc3Cl)C2)cc1 (configuration not stated)	none
